Experimental data as given in ChEMBL document CHEMBL1134346, “Labeling and evaluation of N-[11C]methylated quinoline-2-carboxamides as potential radioligands for visualization of peripheral benzodiazepine receptors” (J Med Chem, 2001).

target: Translocator protein (Rattus norvegicus) (UniProt P16257); experiment: Tissue (adrenal gland) concentration of radioactivity at 30 min post-injection into Albino male CD rats after pretreatment with cold PK 11195.; assay type: functional, tissue-based; settings: not given
In short: (§1)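 Separate groups of five rats received tail-vein PK 11195 (1.4-1.6 mg; 5 mg/kg) in 30 µL DMSO:EtOH 1:1, or vehicle alone, immediately before iv radioligand (90-170 µCi in saline, 0.9-1 Ci/µmol). Rats were decapitated at 30 min and tissues gamma-counted; values are %I.D./g.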

Translocator protein (Rattus norvegicus), sequence (P16257 whole entry, looked up): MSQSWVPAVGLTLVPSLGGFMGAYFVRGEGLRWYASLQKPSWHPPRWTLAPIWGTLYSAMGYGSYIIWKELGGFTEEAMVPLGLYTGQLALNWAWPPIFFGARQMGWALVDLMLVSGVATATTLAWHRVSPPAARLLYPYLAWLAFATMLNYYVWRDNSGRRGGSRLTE

Structure (SMILES) | I.D./g [%]
Cc1c(C(=O)N(C)Cc2ccccc2)nc2ccccc2c1-c1ccccc1 | < 0.17

species on record: Rattus norvegicus; experiment: Tissue (testicle) distribution in Albino male CD rats after 5 minutes expressed as percent of injected dose per gram of organ.; assay type: ADME, organism-based; settings: in vivo
In short: (§2)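 Male albino CD rats (225-250 g) received the 11C-labelled radioligand in saline by tail-vein injection. Three rats per time point were decapitated under light ether anaesthesia at 5, 15, 30, 60 or 90 min. Blood was collected heparinized and plasma separated by centrifugation. The pituitary was dissected from the brain. Lung, liver (three-lobe pieces) and right deltoid muscle were sampled, washed in cold saline, gamma-counted and weighed. Results are %I.D./g.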

Structure (SMILES) | I.D./g [%]
Cc1c(C(=O)N(C)Cc2ccccc2)nc2ccccc2c1-c1ccccc1 | 0.06

species on record: Rattus norvegicus; experiment: Tissue (liver) distribution in Albino male CD rats after 60 minutes expressed as percent of injected dose per gram of organ.; assay type: ADME, organism-based; settings: in vivo, 1 h; in short: as §2

Structure (SMILES) | I.D./g [%]
Cc1c(C(=O)N(C)Cc2ccccc2)nc2ccccc2c1-c1ccccc1 | 0.41

species on record: Rattus norvegicus; experiment: Tissue (spleen) distribution in Albino male CD rats after 90 minutes expressed as percent of injected dose per gram of organ.; assay type: ADME, organism-based; settings: in vivo, 1.5 h

Structure (SMILES) | I.D./g [%]
Cc1c(C(=O)N(C)Cc2ccccc2)nc2ccccc2c1-c1ccccc1 | 1.56

species on record: Rattus norvegicus; experiment: Tissue (kidney) distribution in Albino male CD rats after 60 minutes expressed as percent of injected dose per gram of organ.; assay type: ADME, organism-based; settings: in vivo, 1 h
In short: (§3)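 Radioligand given in saline into tail vein of male albino CD rats (225-250 g); 100-200 µCi per animal, 1-2 Ci/µmol at injection depending on radioligand. Three rats per time point were decapitated under light ether anaesthesia. Blood, plasma, brain regions and washed organs were weighed and gamma-counted. Uptake is %I.D./g tissue, mean ± SD.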

Structure (SMILES) | I.D./g [%]
Cc1c(C(=O)N(C)Cc2ccccc2)nc2ccccc2c1-c1ccccc1 | 1.14

species on record: Rattus norvegicus; experiment: Tissue (lung) distribution in Albino male CD rats after 30 minutes expressed as percent of injected dose per gram of organ.; assay type: ADME, organism-based; settings: in vivo, 0.5 h; in short: as §2

Structure (SMILES) | I.D./g [%]
Cc1c(C(=O)N(C)Cc2ccccc2)nc2ccccc2c1-c1ccccc1 | 2

species on record: Rattus norvegicus; experiment: Tissue (spleen) concentration of radioactivity at 30 min post-injection into Albino male CD rats with vehicle.; assay type: ADME, organism-based; settings: in vivo, 0.5 h
In short: (§4)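 Blocking study in male albino CD rats, five per group. Immediately before the 11C radioligand (in saline, i.v. tail vein), rats received 30 µL tail-vein PK 11195 (5 mg/kg; 1.4-1.6 mg) in DMSO:EtOH 1:1, or vehicle. Rats were decapitated at 30 min. Tissues were dissected, washed, gamma-counted and weighed as in the biodistribution study. Results are %I.D./g.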

Structure (SMILES) | I.D./g [%]
Cc1c(C(=O)N(C)Cc2ccccc2)nc2ccccc2c1-c1ccccc1 | 0.26

species on record: Rattus norvegicus; experiment: Tissue (plasma) distribution in Albino male CD rats after 15 minutes expressed as percent of injected dose per gram of organ.; assay type: ADME, organism-based; settings: in vivo, 0.25 h; in short: as §2

Structure (SMILES) | I.D./g [%]
Cc1c(C(=O)N(C)Cc2ccccc2)nc2ccccc2c1-c1ccccc1 | 0.09

species on record: Rattus norvegicus; experiment: Tissue (pituitary) distribution in Albino male CD rats after 60 minutes expressed as percent of injected dose per gram of organ.; assay type: ADME, organism-based, Pituitary gland; settings: in vivo, 1 h; in short: as §2

Structure (SMILES) | I.D./g [%]
Cc1c(C(=O)N(C)Cc2ccccc2)nc2ccccc2c1-c1ccccc1 | 0.36

species on record: Rattus norvegicus; experiment: Tissue (blood) distribution in Albino male CD rats after 5 minutes expressed as percent of injected dose per gram of organ.; assay type: ADME, organism-based; settings: in vivo; in short: as §3

Structure (SMILES) | I.D./g [%]
Cc1c(C(=O)N(C)Cc2ccccc2)nc2ccccc2c1-c1ccccc1 | 0.2

species on record: Rattus norvegicus; experiment: Tissue (cerebellum) distribution in Albino male CD rats after 15 minutes expressed as percent of injected dose per gram of organ.; assay type: ADME, organism-based; settings: in vivo, 0.25 h; in short: as §3

Structure (SMILES) | I.D./g [%]
Cc1c(C(=O)N(C)Cc2ccccc2)nc2ccccc2c1-c1ccccc1 | 0.2

target: Translocator protein (Rattus norvegicus) (UniProt P16257); experiment: Tissue (muscle) concentration of radioactivity at 30 min post-injection into Albino male CD rats after pretreatment with cold PK 11195.; assay type: functional; settings: not given; in short: as §4

Structure (SMILES) | I.D./g [%]
Cc1c(C(=O)N(C)Cc2ccccc2)nc2ccccc2c1-c1ccccc1 | > 0.02

species on record: Rattus norvegicus; experiment: Tissue (kidney) distribution in Albino male CD rats after 5 minutes expressed as percent of injected dose per gram of organ.; assay type: ADME, organism-based; settings: in vivo; in short: as §3

Structure (SMILES) | I.D./g [%]
Cc1c(C(=O)N(C)Cc2ccccc2)nc2ccccc2c1-c1ccccc1 | 0.79

species on record: Rattus norvegicus; experiment: Tissue (kidney) concentration of radioactivity at 30 min post-injection into Albino male CD rats with vehicle.; assay type: ADME, organism-based; settings: in vivo, 0.5 h; in short: as §1

Structure (SMILES) | I.D./g [%]
Cc1c(C(=O)N(C)Cc2ccccc2)nc2ccccc2c1-c1ccccc1 | 0.19

species on record: Rattus norvegicus; experiment: Tissue (lung) distribution in Albino male CD rats after 5 minutes expressed as percent of injected dose per gram of organ.; assay type: ADME, organism-based; settings: in vivo; in short: as §2

Structure (SMILES) | I.D./g [%]
Cc1c(C(=O)N(C)Cc2ccccc2)nc2ccccc2c1-c1ccccc1 | 4

species on record: Rattus norvegicus; experiment: Tissue (adrenal gland) distribution in Albino male CD rats after 5 minutes expressed as percent of injected dose per gram of organ.; assay type: ADME, organism-based; settings: in vivo; in short: as §3

Structure (SMILES) | I.D./g [%]
Cc1c(C(=O)N(C)Cc2ccccc2)nc2ccccc2c1-c1ccccc1 | 0.77

species on record: Rattus norvegicus; experiment: Tissue (intestine) distribution in Albino male CD rats after 15 minutes expressed as percent of injected dose per gram of organ.; assay type: ADME, organism-based; settings: in vivo, 0.25 h; in short: as §3

Structure (SMILES) | I.D./g [%]
Cc1c(C(=O)N(C)Cc2ccccc2)nc2ccccc2c1-c1ccccc1 | 0.78

species on record: Rattus norvegicus; experiment: Tissue (cerebellum) distribution in Albino male CD rats after 90 minutes expressed as percent of injected dose per gram of organ.; assay type: ADME, organism-based; settings: in vivo, 1.5 h; in short: as §3

Structure (SMILES) | I.D./g [%]
Cc1c(C(=O)N(C)Cc2ccccc2)nc2ccccc2c1-c1ccccc1 | 0.09

species on record: Rattus norvegicus; experiment: Tissue (liver) distribution in Albino male CD rats after 15 minutes expressed as percent of injected dose per gram of organ.; assay type: ADME, organism-based; settings: in vivo, 0.25 h; in short: as §3

Structure (SMILES) | I.D./g [%]
Cc1c(C(=O)N(C)Cc2ccccc2)nc2ccccc2c1-c1ccccc1 | 0.59

species on record: Rattus norvegicus; experiment: Tissue (testicle) distribution in Albino male CD rats after 30 minutes expressed as percent of injected dose per gram of organ.; assay type: ADME, organism-based; settings: in vivo, 0.5 h; in short: as §2

Structure (SMILES) | I.D./g [%]
Cc1c(C(=O)N(C)Cc2ccccc2)nc2ccccc2c1-c1ccccc1 | 0.13
